Results published in ChEMBL document CHEMBL3102723, “Design, synthesis and anti-inflammatory evaluation of novel 5-benzylidene-3,4-dihalo-furan-2-one derivatives” (Eur J Med Chem, 2014).
Activity calls are given as the source filed them. The rule behind the calls is not given here.

Legend:
RAW264.7 [1] = experiment: Antiinflammatory activity in mouse RAW264.7 cells assessed as inhibition of LPS-induced nitric oxide release at 10 uM treated 2 hrs before LPS challenge measured after 48 hrs by Griess assay relative to control; assay type: functional
RAW264.7 [2] = experiment: Antiinflammatory activity in mouse RAW264.7 cells assessed as inhibition of LPS-induced IL-6 release at 10 uM treated 2 hrs before LPS challenge measured after 12 hrs by ELISA (reference value: 13.9 +/- 2.6 pg/ml); assay type: functional
RAW264.7 [3] = experiment: Antiinflammatory activity in mouse RAW264.7 cells assessed as inhibition of LPS-induced IL-6 release at 10 uM treated 2 hrs before LPS challenge measured by ELISA; assay type: functional, cell-based; settings: TDE = time-dependent effect
[4] = Cytotoxicity against mouse RAW264.7 cells assessed as cell viability at 10 uM after 48 hrs by MTT assay relative to control; assay type: cell-based; settings: read-out: Activity
Procedure, shortened: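 MTT assay. RAW264.7 cells at 4 × 10^3 cells/well, cultured 16 h, then exposed to compounds diluted in DMEM for 48 h. MTT (0.5 mg/mL) added for 4 h, formazan dissolved in DMSO, OD570 read. Viability = compound OD570/blank OD570 × 100%, with the medium-only blank set as 100%. Three independent experiments.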

RAW264.7 [5] = experiment: Antiinflammatory activity in mouse RAW264.7 cells assessed as inhibition of LPS-induced IL-6 release at 10 uM treated 2 hrs before LPS challenge measured after 24 hrs by ELISA (reference value: 45.1 +/- 5.6 pg/ml); assay type: functional
RAW264.7 [6] = experiment: Antiinflammatory activity in mouse RAW264.7 cells assessed as inhibition of LPS-induced TNF-alpha release at 10 uM treated 2 hrs before LPS challenge measured after 24 hrs by ELISA (reference value: 38.3 +/- 3.3 pg/ml); assay type: functional
RAW264.7 [7] = experiment: Antiinflammatory activity in mouse RAW264.7 cells assessed as inhibition of LPS-induced IL-6 release at 10 uM treated 2 hrs before LPS challenge measured after 6 hrs by ELISA (reference value: 7.2 +/- 0.9 pg/ml); assay type: functional
RAW264.7 [8] = experiment: Antiinflammatory activity in mouse RAW264.7 cells assessed as inhibition of LPS-induced TNF-alpha release at 10 uM treated 2 hrs before LPS challenge measured after 12 hrs by ELISA (reference value: 11.8 +/- 1.2 pg/ml); assay type: functional
RAW264.7 [9] = experiment: Antiinflammatory activity in mouse RAW264.7 cells assessed as inhibition of LPS-induced TNF-alpha release at 10 uM treated 2 hrs before LPS challenge measured by ELISA; assay type: functional, cell-based; settings: TDE = time-dependent effect
RAW264.7 [10] = experiment: Antiinflammatory activity in mouse RAW264.7 cells assessed as inhibition of LPS-induced TNF-alpha release at 10 uM treated 2 hrs before LPS challenge measured after 6 hrs by ELISA (reference value: 5.9 +/- 0.5 pg/ml); assay type: functional
[11] = target: T1, Peroxisome proliferator-activated receptor gamma (Mus musculus) (UniProt P37238); experiment: Inhibition of PPARgamma in mouse RAW264.7 cells assessed as inhibition of LPS-induced p38 MAPK phosphorylation at 10 uM after 4 hrs by Western blot analysis; assay type: cell-based
T1 sequence (whole entry): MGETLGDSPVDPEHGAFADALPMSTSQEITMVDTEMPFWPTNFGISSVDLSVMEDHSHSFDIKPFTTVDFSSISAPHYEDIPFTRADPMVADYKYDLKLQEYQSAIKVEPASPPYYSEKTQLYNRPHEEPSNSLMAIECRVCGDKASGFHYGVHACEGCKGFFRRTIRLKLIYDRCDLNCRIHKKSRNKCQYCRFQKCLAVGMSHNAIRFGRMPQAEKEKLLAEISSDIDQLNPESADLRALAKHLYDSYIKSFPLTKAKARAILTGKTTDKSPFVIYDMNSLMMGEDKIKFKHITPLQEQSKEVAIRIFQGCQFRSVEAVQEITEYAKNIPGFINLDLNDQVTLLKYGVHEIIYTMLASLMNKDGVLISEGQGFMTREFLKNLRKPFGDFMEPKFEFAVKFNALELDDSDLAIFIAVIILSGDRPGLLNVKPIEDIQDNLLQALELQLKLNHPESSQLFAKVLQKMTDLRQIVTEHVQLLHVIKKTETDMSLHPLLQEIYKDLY
Procedure, shortened: (§1)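 RAW264.7 cells at 2 × 10^6 per well, cultured 18 h, then given fresh medium with compounds plus 500 ng/mL LPS for 4 h, with GW9662 at 5 where included. Lysates clarified at 14,000 × g, protein by BCA, equal loads on SDS-PAGE. Blots blocked in 5% milk/TBST, primary antibodies 1:1000 overnight, secondary 1:1000 90 min, ECL detection. Means ± SD (n = 3).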

[12] = target: T1, Peroxisome proliferator-activated receptor gamma (Mus musculus); experiment: Inhibition of PPARgamma in mouse RAW264.7 cells assessed as inhibition of LPS-induced IkappaBalpha phosphorylation at 10 uM after 4 hrs by Western blot analysis; assay type: cell-based; procedure, shortened: as §1
[13] = target: T1, Peroxisome proliferator-activated receptor gamma (Mus musculus); experiment: Inhibition of PPARgamma in mouse RAW264.7 cells assessed as inhibition of LPS-induced p38 MAPK phosphorylation at 10 uM after 4 hrs by Western blot analysis in presence of PPARgamma antagonist GW9662; assay type: cell-based; procedure, shortened: as §1
[14] = target: T1, Peroxisome proliferator-activated receptor gamma (Mus musculus); experiment: Inhibition of PPARgamma in mouse RAW264.7 cells assessed as inhibition of LPS-induced ERK1/2 phosphorylation at 10 uM after 4 hrs by Western blot analysis in presence of PPARgamma antagonist GW9662; assay type: cell-based; procedure, shortened: as §1
[15] = target: T1, Peroxisome proliferator-activated receptor gamma (Mus musculus); experiment: Inhibition of PPARgamma in mouse RAW264.7 cells assessed as inhibition of LPS-induced JNK phosphorylation at 10 uM after 4 hrs by Western blot analysis in presence of PPARgamma antagonist GW9662; assay type: cell-based; procedure, shortened: as §1
[16] = target: T1, Peroxisome proliferator-activated receptor gamma (Mus musculus); experiment: Inhibition of PPARgamma in mouse RAW264.7 cells assessed as inhibition of LPS-induced NF-kappaB 65 phosphorylation at 10 uM after 4 hrs by Western blot analysis; assay type: cell-based; procedure, shortened: as §1
[17] = target: T1, Peroxisome proliferator-activated receptor gamma (Mus musculus); experiment: Inhibition of PPARgamma in mouse RAW264.7 cells assessed as inhibition of LPS-induced ERK1/2 phosphorylation at 10 uM after 4 hrs by Western blot analysis; assay type: cell-based; procedure, shortened: as §1
[18] = target: T1, Peroxisome proliferator-activated receptor gamma (Mus musculus); experiment: Inhibition of PPARgamma in mouse RAW264.7 cells assessed as inhibition of LPS-induced IkappaBalpha phosphorylation at 10 uM after 4 hrs by Western blot analysis in presence of PPARgamma antagonist GW9662; assay type: cell-based; procedure, shortened: as §1
[19] = target: T1, Peroxisome proliferator-activated receptor gamma (Mus musculus); experiment: Inhibition of PPARgamma in mouse RAW264.7 cells assessed as inhibition of LPS-induced NF-kappaB 65 phosphorylation at 10 uM after 4 hrs by Western blot analysis in presence of PPARgamma antagonist GW9662; assay type: cell-based; procedure, shortened: as §1
[20] = target: T1, Peroxisome proliferator-activated receptor gamma (Mus musculus); experiment: Inhibition of PPARgamma in mouse RAW264.7 cells assessed as inhibition of LPS-induced JNK phosphorylation at 10 uM after 4 hrs by Western blot analysis; assay type: cell-based; procedure, shortened: as §1

O=C1O/C(=C\c2ccc(OCCc3ccccn3)cc2)C(Cl)=C1Cl
inhibition at 10 µM (RAW264.7 [1]): 20.2%

CCOc1cc(/C=C2\OC(=O)C(Br)=C2Br)ccc1OCc1ccccn1
inhibition at 10 µM (RAW264.7 [1]): 42.2%

Cc1nc(C)c(COc2cccc(/C=C3\SC(=O)NC3=O)c2)nc1C
inhibition at 10 µM (RAW264.7 [1]): 23.5%

COc1cc(/C=C2\OC(=O)C(Br)=C2Br)ccc1OCc1ccccn1
inhibition at 10 µM (RAW264.7 [1]): 33.9%

CCOc1cc(/C=C2\OC(=O)C(Cl)=C2Cl)ccc1OCc1ccccn1
inhibition at 10 µM (RAW264.7 [1]): 36.8%

Cc1nc(C)c(COc2ccc(/C=C3\OC(=O)C(Br)=C3Br)cc2)nc1C
inhibition at 10 µM (RAW264.7 [1]): 30.1%

CCc1ccc(CCOc2ccc(/C=C3\OC(=O)C(Cl)=C3Cl)cc2)nc1
inhibition at 10 µM (RAW264.7 [1]): 40.8%

O=C1O/C(=C\c2ccc(OCc3ccccn3)cc2)C(Cl)=C1Cl
inhibition at 10 µM (RAW264.7 [1]): 16.3%

CCOc1cc(/C=C2\OC(=O)C(Br)=C2Br)ccc1OCCc1ccccn1
inhibition at 10 µM (RAW264.7 [1]): 62.9%

O=C1O/C(=C\c2ccc(OCCc3ccccn3)cc2)C(Br)=C1Br
inhibition at 10 µM (RAW264.7 [1]): 38%

COc1ccc2c(c1)c(CC(=O)O)c(C)n2C(=O)c1ccc(Cl)cc1 [INDOMETHACIN]
Activity (RAW264.7 [2]): 2989.6 pg/mL | inhibition (RAW264.7 [3]): tde | inhibition at 10 µM (RAW264.7 [1]): 31.3% | viability at 48 h, 10 µM [4]: 101% | Activity (RAW264.7 [5]): 7645.9 pg/mL | Activity (RAW264.7 [6]): 1242 pg/mL | Activity (RAW264.7 [7]): 2313.5 pg/mL | Activity (RAW264.7 [8]): 612.6 pg/mL | inhibition (RAW264.7 [9]): tde | Activity (RAW264.7 [10]): 366.5 pg/mL

CCOc1cc(/C=C2\OC(=O)C(Br)=C2Br)ccc1OCCc1ccc(CC)cn1
Activity (RAW264.7 [2]): 902.2 pg/mL | inhibition (RAW264.7 [3]): tde | inhibition at 10 µM (RAW264.7 [1]): 80.1% | inhibition [11]: Active | inhibition [12]: Active | inhibition [13]: inactive | viability at 48 h, 10 µM [4]: 93.1% | inhibition [14]: inactive | Activity (RAW264.7 [5]): 2360.2 pg/mL | Activity (RAW264.7 [6]): 1044.2 pg/mL | Activity (RAW264.7 [7]): 598.1 pg/mL | Activity (RAW264.7 [8]): 519.8 pg/mL | inhibition [15]: inactive | inhibition [16]: Active | inhibition [17]: Active | inhibition [18]: inactive | inhibition (RAW264.7 [9]): tde | inhibition [19]: inactive | inhibition [20]: Active | Activity (RAW264.7 [10]): 323.8 pg/mL

COc1cc(/C=C2\OC(=O)C(Br)=C2Br)ccc1OCc1nc(C)c(C)nc1C
inhibition at 10 µM (RAW264.7 [1]): 37.2%
